Among the data in ChEMBL document CHEMBL2021925, “In vitro antimycoplasmal activity of Citrus bergamia essential oil and its major components” (2012) are MIC50 and MIC90 values, retold here.

One test has as its system Metamycoplasma hominis. Put plainly: Antimycoplasmal activity against Mycoplasma hominis PG21 after 24 to 48 hrs by broth microdilution method. The format is functional. A digest of the protocol: (§1)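 Strains were grown in SP-4 broth and stored frozen at -80 C until testing. Broth microdilution with agent concentrations expressed as % v/v. MIC was the lowest concentration preventing the broth colour change when the growth-control tube changed: pH falling from 7.5 to 7.0 for M. fermentans, rising from 6.0 to 6.5 for M. hominis. Incubation was 24–48 h. Each strain was tested six times, plus six more times on different days. Growth and sterility controls were included.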
For orientation: In broth dilution the organism is exposed to a series of concentrations in liquid medium.

The subject of another test is Mycoplasma fermentans. Put plainly: Antimycoplasmal activity against Mycoplasma fermentans Pg18 after 24 to 48 hrs by broth microdilution method. In kind it is functional, Mycoplasmopsis fermentans. A digest of the protocol: as §1
The test system of test [1] is Mycoplasmoides pneumoniae. Kind of test: Antimycoplasmal activity against Mycoplasma pneumoniae M129 after 3 to 5 days by broth microdilution method.

The molecule `C=C(C)[C@H]1CC=C(C)CC1` [D-LIMONENE] came in with an MIC50 in the test on Metamycoplasma hominis of 4 %v/v. In addition, the results for the MIC90 (in the test on Metamycoplasma hominis; in the test with Mycoplasma fermentans; in test [1]) were 8 %v/v, 1 %v/v and 0.03 %v/v, respectively.
For `C=CC(C)(O)CCC=C(C)C` (configuration not stated) [LINALOOL], in that order: 1 %v/v, 1 %v/v, 0.06 %v/v and 0.015 %v/v.
Take `C=CC(C)(CCC=C(C)C)OC(C)=O` (configuration not stated) [LINALYL ACETATE]: in the test with Metamycoplasma hominis, the MIC50 came to 0.015 %v/v. Besides, the values for the MIC90 (against Metamycoplasma hominis; against Mycoplasma fermentans; in test [1]) were 0.015 %v/v, 0.12 %v/v and 0.015 %v/v, respectively.
